# Source: PubChem BioAssay (several laboratories)
# Only some compounds are listed: those with a hit (about 2.2% of all), similar ones and a draw of the others.
# RanGTP-Impb inh – inhibitors of RanGTP-importin-beta interaction, primary screen, biochemical, FRET, CFP-Ran, YFP-importin-beta, homogeneous; cell-free CFP-Ran/YFP-importin-beta FRET ratio; inhibition, % (concentration not given with the values); 300,000 compounds, 1.1% hits;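 active = more than half of the replicate wells show a fall in the fluorescence ratio signal beyond about 16%, limit read from the data, passing the limit was not always enough; inconclusive = exactly half of the replicate wells pass the set limit; inactive = fewer than half of replicates pass the limit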;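 also: 0% = DMSO wells and 100% = Ran loaded with GDP instead of GTP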
# eIF4E 4G PPI – blocks eIF4E binding to eIF4G; TR-FRET eIF4E-eIF4GI(517-606) binding, 2 h; inhibition, % at 21.7 µM; 220,000 compounds, 0.37% hits; AID 782;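 active = inhibition above about 30%, limit read from the data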;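 also: 0% = full FRET control wells and 100% = background wells lacking eIF4GI fragment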
# Runt-CBFb FRET – blocks binding of human RUNX1 Runt domain to CBFb; Q01196+Q13951; Cerulean-Runt/Venus-CBFb FRET ratio 530/480, 1 h; inhibition, % at 20 µM; 220,000 compounds, 0.46% hits; AID 1496;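 active = inhibition over about 50% at 20 µM in the single-dose screen, limit read from the data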;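 also: 0% = DMSO wells and 100% = excess unlabeled CBFb competitor control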
#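 Assay system: Cerulean-Runt domain fusion protein, energy donor; Signal: fluorescence energy transfer, 422 nm excitation, 530/480 nm emission; Timing: 1 h compound exposure, room temperature; Control set: unlabeled CBFb; Medium: Tris buffer pH 7.5 with salts and BSA; Compound: single test concentration of 20 µM, 1% DMSO final; Probe or stimulus: Venus-CBFb 100 nM.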
# PERK inhibitor – human PERK inhibition, primary cell-based screen. Q9NZJ5. CHO PERK-DD fusion, SEAP luminescence translation reporter. inhibition, % at 5.6 µM. 220,000 compounds, 0.17% hits;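 active = inhibition above the mean inhibition of all tested compounds plus 3 SD, set separately per screening campaign, cut at about 2.9% in these data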;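 also: PERK kinase domain activated by AP20187 dimerizer at 100 nM; 0% = DMSO with dimerizer and 100% = rapamycin at 8.4 µM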
# Target sequence (Q9NZJ5 whole entry, looked up, the tested form may be a part): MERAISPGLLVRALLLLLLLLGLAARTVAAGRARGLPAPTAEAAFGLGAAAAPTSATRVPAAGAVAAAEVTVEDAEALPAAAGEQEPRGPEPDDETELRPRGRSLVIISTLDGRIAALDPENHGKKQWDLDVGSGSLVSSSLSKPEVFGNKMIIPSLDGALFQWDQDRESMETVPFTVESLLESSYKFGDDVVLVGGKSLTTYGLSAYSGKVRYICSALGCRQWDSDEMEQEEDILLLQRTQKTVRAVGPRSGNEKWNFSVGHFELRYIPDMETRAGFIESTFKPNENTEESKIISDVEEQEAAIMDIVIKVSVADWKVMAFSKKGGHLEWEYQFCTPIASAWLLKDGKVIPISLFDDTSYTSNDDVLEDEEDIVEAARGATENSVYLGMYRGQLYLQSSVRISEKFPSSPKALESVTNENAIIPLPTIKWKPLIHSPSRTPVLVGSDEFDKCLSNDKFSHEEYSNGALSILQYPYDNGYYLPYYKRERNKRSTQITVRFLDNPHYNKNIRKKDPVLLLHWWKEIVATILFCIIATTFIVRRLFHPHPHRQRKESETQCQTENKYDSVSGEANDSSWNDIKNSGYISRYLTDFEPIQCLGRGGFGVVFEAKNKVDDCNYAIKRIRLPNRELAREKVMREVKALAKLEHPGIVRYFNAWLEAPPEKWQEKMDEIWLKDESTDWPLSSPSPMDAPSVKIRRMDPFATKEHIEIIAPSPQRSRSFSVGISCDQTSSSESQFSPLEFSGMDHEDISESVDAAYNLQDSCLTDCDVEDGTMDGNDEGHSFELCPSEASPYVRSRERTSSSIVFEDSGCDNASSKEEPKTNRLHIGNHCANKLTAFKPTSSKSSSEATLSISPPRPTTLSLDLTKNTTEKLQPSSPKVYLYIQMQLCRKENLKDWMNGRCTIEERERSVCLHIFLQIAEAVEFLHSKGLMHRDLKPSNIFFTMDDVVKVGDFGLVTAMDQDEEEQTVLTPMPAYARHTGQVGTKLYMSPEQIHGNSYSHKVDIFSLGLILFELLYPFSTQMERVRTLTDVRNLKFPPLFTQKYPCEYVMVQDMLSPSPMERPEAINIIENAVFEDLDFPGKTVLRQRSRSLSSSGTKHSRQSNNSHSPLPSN
# Runt-SMMHC FRET – Runt domain-CBFb-SMMHC interaction inhibition; Cerulean-Runt/Venus-CBFb-SMMHC FRET ratio 530/480, 1 h; inhibition, % at 20 µM; 220,000 compounds, 0.74% hits; AID 1434;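 active = mean inhibition across duplicate retests at 20 µM reaching about 50%, limit read from the data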;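 also: 0% = DMSO wells and 100% = wells with excess untagged CBFb-SMMHC; inhibitors lower the FRET ratio by blocking Runt binding to CBFb-SMMHC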
# Hck Nef HTS – human Hck-Nef kinase inhibition; P08631; Recombinant Hck-YEEI plus Nef, Z-Lyte FRET kinase assay; inhibition, % at 20 µM; 220,000 compounds, 0.68% hits;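 active = Hck-Nef kinase inhibition above about 50%, limit read from the data; inactive = inhibition below that limit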;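 also: 0% = DMSO with Hck plus Nef and 100% = Hck alone without Nef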
# RUNX1 CBFb TR – disrupts human RUNX1 Runt domain binding to CBFb; inhibition, % at 20 µM; shares compounds with Runt-CBFb FRET; TR-FRET RUNX1 Runt domain-CBFb binding; 480 compounds, 20% hits; in the data active = inhibition above about 40%
# Starred values were filed as active, the others as inactive; i = inactive; ? = inconclusive; / = not tested or not shown; + = active, no number.
SMILES,RanGTP-Impb inh,eIF4E 4G PPI,Runt-CBFb FRET,PERK inhibitor,Runt-SMMHC FRET,Hck Nef HTS,RUNX1 CBFb TR
O=C(CN(C(=O)CNS(=O)(=O)c1ccc(F)cc1)c1ccccc1)NCc1ccco1,-5.6,/,/,/,/,/,/
Cc1occc1C(=O)NNC1=CC(=O)CC(C)(C)C1,25.7*,8.0,2.4,0.8,0.4,-3.6,/
CN1CCc2nc(NC(=O)c3cccc(S(=O)(=O)N4CCc5ccccc54)c3)sc2C1,48.1*,-48.7,44.7,-1.5,84.5*,2.5,/
CCOC(=O)c1c(-c2ccccc2)oc2ccc(OC(C)=O)cc12,-2.4,-1.8,51.6*,-0.9,-1.4,0.6,29.2
CC(C)Cc1csc(NC(=O)c2ccc(Br)cc2)c1C(=O)O,3.3,2.6,-1.6,3.2*,0.6,8.8,/
O=C(NCCO)c1cccc2c1-c1ccccc1C2=O,-1.6,5.0,2.0,0.7,-1.2,1.8,/
COc1ccccc1N/N=C/c1c(CO)cnc(C)c1O,1.9,1.3,-1.2,0.4,6.8,2.5,/
CCC(c1nnnn1Cc1ccc2c(c1)OCO2)N1CCN(c2ccc(F)cc2)CC1 (stereo not drawn),0.8,1.0,-1.5,-0.4,2.1,2.9,/
N#Cc1c2c(c(Nc3ccccc3)n3c1nc1ccccc13)CCC2,76.7*,-6.5,54.8*,0.0,70.5*,0.4,-1.5
COc1ccc(/C=C(\C#N)C(=O)Nc2cccc3ncccc23)cc1OC,50.4*,-2.8,69.2*,-0.1,60.1*,32.0,63.7*
Cc1nn(CC(=O)Nc2ccc(S(=O)(=O)N(C)C)cc2)c(C)c1[N+](=O)[O-],-0.7,3.0,-0.2,-0.2,0.1,-0.1,/
CC(C)CNC(=O)COC(=O)c1c2c(nc3ccccc13)CCC2,-1.3,/,/,/,/,/,/
O=C(CCSc1ccccn1)c1ccccc1,1.8,-0.8,58.7*,1.8,45.2,13.7,4.9
CN1CCc2cccc3c2[C@H]1Cc1ccc(O)c(O)c1-3,3.2,4.8,73.3*,-0.8,/,3.9,36.1
CCCC(=O)N(c1ccc2oc(=O)sc2c1)S(=O)(=O)c1cccs1,/,1.2,62.8*,2.0,31.5,2.8,10.0
Cc1onc(-c2c(Cl)cccc2Cl)c1C(=O)NCC1CCCO1 (stereo not drawn),-2.8,-1.4,-1.0,-0.6,3.3,1.1,/
O=S(=O)(Nc1ccc(-c2nc3cccnc3s2)cc1)c1ccccc1F,9.3,0.5,80.8*,-1.3,146.1*,+,-2.4
CC(=O)N(c1ccc2oc(=O)sc2c1)S(=O)(=O)c1ccccc1,-0.5,4.9,60.4*,1.0,38.1,8.2,17.1
COCCCn1c(C(=O)NCCN2CCOCC2)cc2c(=O)n3cccc(C)c3nc21,1.5,/,/,/,/,/,/
CC(NO)C(C)(C)NO (stereo not drawn),-2.5,6.2,-1.7,0.4,2.7,0.4,/
Oc1ccc(O)c(Cc2nc3ccccc3s2)c1,1.0,-2.4,50.7*,0.2,9.6,9.5,43.4*
COc1cc2cc(C(=O)Nc3ccccc3)c(N)nc2cc1OC,29.1*,12.2,15.7,0.2,48.5,18.8,/
COc1cc(C(=O)NCc2nnc(SCC(=O)Nc3nc4ccccc4s3)o2)cc(OC)c1OC,4.9,-4.5,53.4*,-0.4,48.4,-2.3,-1.9
O=C(CN1CCCCCC1)N/N=C/c1cccc(Cl)c1Cl,-0.1,0.8,-1.1,-0.1,4.4,-1.1,/
COc1ccc(OC)c2c1C(=O)C(Cl)=C(Cl)C2=O,1.3,7.4,67.9*,-1.4,66.2*,-38.5,19.4
SMILES,RanGTP-Impb inh,eIF4E 4G PPI,Runt-CBFb FRET,PERK inhibitor,Runt-SMMHC FRET,Hck Nef HTS,RUNX1 CBFb TR
COc1ccc(N=C2NC(=O)C(CO)(CO)S2)cc1,-7.1,/,/,/,/,/,/
CC1CCCN(c2nc3ccccc3nc2C(C#N)S(=O)(=O)c2ccccc2)C1 (stereo not drawn),-3.2,5.7,-14.2,0.7,-47.4,-0.1,/
O=C(CN1CCN(c2ccccc2)CC1)Nc1cccc(C(F)(F)F)c1,9.2,-4.5,59.4*,0.0,-1.0,-0.5,-15.5
O=C(CNC(=O)c1ccc(Br)cc1)OCc1cc([N+](=O)[O-])cc2c1OCOC2,-2.4,6.4,-2.7,1.5,3.6,17.5,/
Cc1[nH]c2ccccc2c1N=Nc1ccccc1C(=O)O,4.9,-2.8,52.3*,-0.6,-20.3,-2.4,16.9
COc1ccc(OC)c(S(=O)(=O)N(C(C)=O)c2ccc3oc(=O)sc3c2)c1,-1.0,-4.4,66.6*,0.1,/,18.7,12.5
NC(=S)N/N=C/c1ccc(-c2cc(Cl)cc(Cl)c2)o1,0.8,0.2,51.5*,0.1,11.6,6.4,16.7
O=S(=O)(c1ccc(Br)s1)N1CCN(c2ccc(F)cc2)CC1,4.5,/,/,/,/,/,/
Fc1cccc(C[n+]2csc3ccccc32)c1,5.2,-2.2,55.6*,1.6,70.5,-1.6,-9.6
CCOc1ccc2nc(NCCCNC(=O)c3cc(OC)c(OC)c(OC)c3)c(C#N)cc2c1,134.9*,-7.2,59.5*,1.0,81.1*,-12.7,7.1
CCOC(=O)c1cnc2ccc(Cl)cc2c1NCCN(C)C,?,-0.7,63.6*,-1.0,45.5,9.7,1.8
C=CCOC(=O)C1=C(C)N=c2s/c(=C3\C(=O)N(CC(=O)O)c4ccccc43)c(=O)n2C1c1ccc(OC)cc1 (stereo not drawn),-4.4,23.2,53.0*,1.8,-35.1,49.3,29.3
COc1ccc(NC(=O)CSCC(=O)N2CCCc3ccccc32)cc1,3.2,/,/,/,/,/,/
CCOC(=O)Cc1csc(NS(=O)(=O)c2ccc3c4c(cccc24)C(=O)N3CC)n1,-2.5,2.2,-6.1,0.6,-13.3,4.4,/
COc1ccc(-c2nnc(-c3cc4c(ccc5ccccc54)oc3=O)o2)cc1,-5.6,4.0,15.5,1.8,39.0,1.7,/
COc1ccc(-c2c(NC(C)=O)n(C)c3ccccc3c2=O)cc1,-0.4,15.7,0.0,0.2,2.7,-0.9,/
COc1ccc2cc3[n+](cc2c1OC)CCc1cc2c(cc1-3)OCO2,5.2,-5.3,-4.9,0.5,-10.4,-3.4,/
Cn1c(=O)oc2cc(S(=O)(=O)NCCC(=O)N3CCN(c4ccccc4)CC3)ccc21,-1.0,/,/,/,/,/,/
CC(=O)Nc1sc(N/N=C/c2ccc(N(C)C)cc2)nc1-c1ccc(C)cc1,?,-2.2,3.9,-0.4,-0.2,40.5,/
Cc1ccc(C)c(-n2c3nc(=O)n(C)c(=O)c-3cc3ccccc32)c1,133.3*,13.8,12.9,-1.8,81.0*,25.2,/
COc1ccc(CCn2c(=N)c(C(=O)N3CCN(C)CC3)cc3c(=O)n4ccccc4nc32)cc1,6.1,-22.3,64.8*,-0.5,124.0*,7.3,30.4
O=c1c2ccccc2sc2ccc(Cl)cc12,20.5*,12.6,69.3*,0.8,127.6*,8.1,i
CCOC(=O)c1[nH]nc(-c2cc(CC)c(O)cc2O)c1-c1cscn1,-1.8,2.8,60.7*,-0.6,0.3,2.3,3.4
